Results from ChEMBL document CHEMBL2021799, “Exploring the interplay of physicochemical properties, membrane permeability and giardicidal activity of some benzimidazole derivatives” (Eur J Med Chem, 2012).
pIC50: −log10 of the molar value. In brackets after ≈: the same amount, converted by molar mass.

How the values were obtained:
Giardia intestinalis [1] = assay: Antiparasitic activity against Giardia duodenalis IMSS:0989 after 48 hrs; type: functional, organism-based; details: IMSS:0989, 48 h
In short: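 G. duodenalis trophozoites grown in modified TYI-S-33 with 10% calf serum and bovine bile. 5 × 10⁴ trophozoites incubated 48 h at 37 °C with increasing compound concentrations; DMSO-treated trophozoites as negative control. An aliquot was then subcultured 48 h in fresh drug-free medium, trophozoites counted, and IC50 obtained by Probit analysis.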

Caco-2 [2] = assay: Apparent permeability from apical to basolateral side of human Caco2 cells at 100 uM up to 90 mins; details: caco-2, 1.5 h
[3] = Aqueous solubility of the compound
Caco-2 [4] = assay: Apparent permeability from basolateral to apical side of human Caco2 cells at 100 uM up to 90 mins; details: caco-2, 1.5 h
Caco-2 [5] = assay: Influx ratio of permeability from basolateral to apical side over apical to basolateral side in human Caco2 cells at 100 uM up to 90 mins; details: caco-2, 1.5 h
[6] = Lipophilicity, logkw of the compound by RP-HPLC analysis
[7] = Distribution coefficient, log D of the compound; details: octanol/water
Caco-2 [8] = assay: Efflux ratio of permeability from apical to basolateral side over basolateral to apical side in human Caco2 cells at 100 uM up to 90 mins; details: caco-2, 1.5 h
Giardia intestinalis [9] = assay: Ratio of metronidazole IC50 to compound IC50 for Giardia duodenalis IMSS:0989; type: functional
[10] = aqueous medium, not specified further

pIC50 (Giardia intestinalis [1])	Papp (Caco-2 [2]) [×10⁻⁶ cm/s]	solubility [3, 10] [µg/mL]	Papp (Caco-2 [4]) [×10⁻⁶ cm/s]	Ratio (Caco-2 [5])	logKw [6]	log1/S ([3]; buffer)	logD [7]	Ratio (Caco-2 [8])	SMILES	solubility ([3]; buffer) [µg/mL]	Ratio IC50 (Giardia intestinalis [9])
6.76	0.57	0.189 (≈ 0.819 µM)	0.74						O=C(O)c1ccc2nc(C(F)(F)F)[nH]c2c1		
5.92	32.7	0.555 (≈ 2.27 µM)	23	1.42	1.94	5.64	3.52	0.7	COC(=O)c1ccc2[nH]c(C(F)(F)F)nc2c1		
6.62	5.21		9.57	0.54	3.19	9.12	4.95	1.83	Cn1c(N)nc2cc(Cl)ccc21	0.0001 (≈ 0.000551 µM)	
5.56	9.83	10.9 (≈ 44.6 µM)	7.25	1.35	1.47	4.35	2.98	0.74	Cn1c(C(F)(F)F)nc2cc(C(=O)O)ccc21		
6.48	5.09	98.7 (≈ 404 µM)	4.65	1.09	1.13	3.39	3.7	0.91	Cn1c(C(F)(F)F)nc2ccc(C(=O)O)cc21		
5.61	26.7	0.281 (≈ 1.09 µM)	23.9	1.11	2.05	5.96	3.65	0.89	COC(=O)c1ccc2c(c1)nc(C(F)(F)F)n2C		
5.42	39.2	0.0859 (≈ 0.333 µM)	21.8	1.8	2.24	6.47	3.86	0.55	COC(=O)c1ccc2nc(C(F)(F)F)n(C)c2c1		
6.88	21.9	0.0401 (≈ 0.112 µM)	11	1.99	2.4	6.94	4.06	0.5	CCN(CC)C(=O)COC(=O)c1ccc2c(c1)nc(C(F)(F)F)n2C		
6.33	15.4	0.0572 (≈ 0.16 µM)	13	1.17	2.29	6.62	2.81	0.84	CCN(CC)C(=O)COC(=O)c1ccc2nc(C(F)(F)F)n(C)c2c1		
6.49		87.8 (≈ 361 µM)			1.21	3.6	2.68		CNC(=O)c1ccc2[nH]c(C(F)(F)F)nc2c1		
6.68	14.6	29.6 (≈ 115 µM)	8.98	1.62	1.33	3.93	3.92	0.61	CNC(=O)c1ccc2nc(C(F)(F)F)n(C)c2c1		
7.48	7.12	1.14 (≈ 6.39 µM)	9.57	0.74	1.78	5.19	3.33	1.34	CSc1nc2ccccc2n1C		
7.74	8.14	36 (≈ 219 µM)	14.5	0.56	1.23	3.65	2.7	1.78	Cn1c(S)nc2ccccc21		67
7.70	14.1	0.588 (≈ 2.96 µM)	27.2	0.51	1.9	5.59	3.47	1.93	Cn1c(S)nc2ccc(Cl)cc21		27
6.91									CSc1nc2ccc(Cl)cc2n1C		
7.26	7.98	0.0716 (≈ 0.333 µM)	11.2	0.71	2.24	6.47	3.86	1.4	Cc1nc2cc(Cl)c(Cl)cc2n1C		
7.05	9.03	5790 (≈ 39600 µM)	10.2	0.88	0.42	1.4	1.77	1.13	Cc1nc2ccccc2n1C		
7.55	7.59	0.0172 (≈ 0.0809 µM)	14.2	0.53	2.46	7.09	4.11	1.87	CSc1nc2cc(Cl)ccc2n1C		
7.35	6.92	3.79 (≈ 19.1 µM)	9.57	0.72	1.61	4.71	3.14	1.38	Cn1c(S)nc2cc(Cl)ccc21		61
7.36									Cc1nc2ccc(Cl)cc2n1C		
		0.992 (≈ 5.33 µM)			1.8	5.27	3.36		FC(F)(F)c1nc2ccccc2[nH]1		
		0.033 (≈ 0.141 µM)			2.37	6.85	4.02		Cn1c(C(F)(F)F)nc2ccc(Cl)cc21		
		0.0025 (≈ 0.0098 µM)			2.78	8	4.49		FC(F)(F)c1nc2cc(Cl)c(Cl)cc2[nH]1		
		0.0412 (≈ 0.176 µM)			2.33	6.75	3.98		Cn1c(C(F)(F)F)nc2cc(Cl)ccc21		
7.25		0.025 (≈ 0.0835 µM)			2.44	7.07	3.93		COC(=O)Nc1nc2ccc(Sc3ccccc3)cc2[nH]1 [FENBENDAZOLE]		
7.26	5.15		4.34		1.68		3.73		COC(=O)Nc1nc2ccc(C(=O)c3ccccc3)cc2[nH]1 [MEBENDAZOLE]		
			37.9	1.27				0.78	CC(C)NCC(O)COc1cccc2ccccc12 (centres undefined) [PROPRANOLOL]		

SMILES	pIC50 (Giardia intestinalis [1])	Papp (Caco-2 [2]) [×10⁻⁶ cm/s]	solubility [3, 10] [µg/mL]	Papp (Caco-2 [4]) [×10⁻⁶ cm/s]	Ratio (Caco-2 [5])	logKw [6]	log1/S ([3]; buffer)	logD [7]	Ratio (Caco-2 [8])	solubility ([3]; buffer) [µg/mL]	Ratio IC50 (Giardia intestinalis [9])
CCCSc1ccc2nc(NC(=O)OC)[nH]c2c1 [ALBENDAZOLE]		3.14	0.75 (≈ 2.83 µM)	1.99	1.35	1.95	5.55	3.83	0.74		
c1ccc2[nH]cnc2c1 [BENZIMIDAZOLE]	3.86		7600 (≈ 64400 µM)			0.27	1.45	1.37			
COC(=O)Nc1nc2ccccc2[nH]1 [CARBENDAZIM]						0.9	1.89	1.49		2441 (≈ 12800 µM)	
